The values below come from ChEMBL document CHEMBL1128522, “Phosphinic acid analogues of GABA. 2. Selective, orally active GABAB antagonists” (J Med Chem, 1995).

The target in assay [1] is Gamma-aminobutyric acid type B receptor subunit 1 (Rattus norvegicus, UniProt Q9Z0U4). Kind of assay: Inhibition of binding of [3H]CGP-27492 to gamma-aminobutyric acid type B receptor of rat cortex.
The species named for assay [2] is Rattus norvegicus. Nature of the assay: The compound was tested for enhancement of electrically induced release of [3H]GABA from rat cortical slices. The class given is functional. The method, boiled down:
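Rat cerebral cortex slices were electrically stimulated at 2 Hz, and the increase in GABA release was measured in quadruplicate. EC150, the concentration giving a 50% increase in GABA release, came from computer-aided curve fitting. Where no EC150 was given, the value is the percent increase at 10^-4 M or 10^-5 M.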

For assay [3], the species on record is Rattus norvegicus. Nature of the assay: Enhanced electrically induced release of [3H]GABA from rat cortical slices; agonist. The class given is functional. To be noted: filed as agonist. In short, it runs like this:
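Electrically stimulated rat cerebral cortex slices at 2 Hz; [3H]GABA release measured. EC150 is the concentration giving a 50% increase in GABA release, obtained by computer-aided curve fitting. Run in quadruplicate; no standard deviations computed because curve slopes varied. Some entries are instead percent increase at a single concentration of 10^-4 or 10^-5 M.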

Assay [4] can be described thus: Inhibition of [3H]5-HT binding to 5-hydroxytryptamine 1 receptor of central nervous system. To be noted: concentration not given here.
Assay [5] has as its target Histamine H2 receptor (Homo sapiens) (UniProt P25021). Nature of the assay: Inhibition of [3H]tiotidine binding to histamine 2 receptor of central nervous system. As to conditions: concentration not given here.
Assay [6] deals with Glutamate receptor ionotropic kainate (Homo sapiens) (UniProt P39086+Q16478+Q16099+Q13002+Q13003). Kind of assay: Inhibition of [3H]kainate binding to Ionotropic glutamate receptor kainate of central nervous system. The class given is protein-complex assay. To be noted: concentration not given here.
Assay [7] addresses Glutamate receptor ionotropic AMPA (Homo sapiens) (UniProt P48058+P42263+P42262+P42261). Kind of assay: Inhibition of [3H]-AMPA binding to Quisqualate receptor of central nervous system. The class given is protein-complex assay. As to conditions: concentration not given here.
The nature of assay [8]: Inhibition of [3H]DCKA binding to N-methyl-D-aspartate glutamate receptor 1 of central nervous system. As to conditions: concentration not given here.
The target in assay [9] is Histamine H1 receptor (Homo sapiens) (UniProt P35367). Kind of assay: Inhibition of [3H]doxepine binding to histamine-1 receptor of central nervous system. To be noted: concentration not given here.

As a reminder, the IC50 is the concentration that gives 50% inhibition. Read a low IC50 as higher potency. The term inhibition denotes the percentage by which the read-out fell short of the control. Read a low inhibition as little suppression.

Gamma-aminobutyric acid type B receptor subunit 1, sequence (Q9Z0U4 whole entry): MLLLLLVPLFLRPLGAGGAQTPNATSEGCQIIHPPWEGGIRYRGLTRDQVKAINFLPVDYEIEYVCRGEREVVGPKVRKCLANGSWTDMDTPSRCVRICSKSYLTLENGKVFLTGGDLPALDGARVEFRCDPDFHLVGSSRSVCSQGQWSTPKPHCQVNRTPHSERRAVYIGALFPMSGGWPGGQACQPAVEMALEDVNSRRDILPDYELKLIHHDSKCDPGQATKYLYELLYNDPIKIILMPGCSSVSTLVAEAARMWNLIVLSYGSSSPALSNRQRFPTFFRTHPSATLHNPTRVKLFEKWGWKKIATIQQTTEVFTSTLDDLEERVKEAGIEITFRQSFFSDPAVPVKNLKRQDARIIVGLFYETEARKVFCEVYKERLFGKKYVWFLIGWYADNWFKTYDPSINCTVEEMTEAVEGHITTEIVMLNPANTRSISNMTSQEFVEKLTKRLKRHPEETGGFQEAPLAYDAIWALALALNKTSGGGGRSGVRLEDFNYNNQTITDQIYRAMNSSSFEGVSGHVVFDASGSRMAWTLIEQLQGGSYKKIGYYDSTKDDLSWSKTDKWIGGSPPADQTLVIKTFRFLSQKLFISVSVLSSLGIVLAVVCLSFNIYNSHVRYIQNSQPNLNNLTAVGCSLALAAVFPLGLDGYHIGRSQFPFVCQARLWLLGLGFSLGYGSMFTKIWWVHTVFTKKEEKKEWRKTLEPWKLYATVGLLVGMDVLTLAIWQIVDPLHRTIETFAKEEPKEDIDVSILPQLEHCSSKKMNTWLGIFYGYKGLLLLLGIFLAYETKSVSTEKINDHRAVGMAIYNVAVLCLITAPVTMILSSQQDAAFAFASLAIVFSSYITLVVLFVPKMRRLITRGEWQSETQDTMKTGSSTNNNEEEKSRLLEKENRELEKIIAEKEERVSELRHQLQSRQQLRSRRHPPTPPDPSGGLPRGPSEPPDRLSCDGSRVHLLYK
Histamine H2 receptor (Homo sapiens), sequence (P25021 whole entry): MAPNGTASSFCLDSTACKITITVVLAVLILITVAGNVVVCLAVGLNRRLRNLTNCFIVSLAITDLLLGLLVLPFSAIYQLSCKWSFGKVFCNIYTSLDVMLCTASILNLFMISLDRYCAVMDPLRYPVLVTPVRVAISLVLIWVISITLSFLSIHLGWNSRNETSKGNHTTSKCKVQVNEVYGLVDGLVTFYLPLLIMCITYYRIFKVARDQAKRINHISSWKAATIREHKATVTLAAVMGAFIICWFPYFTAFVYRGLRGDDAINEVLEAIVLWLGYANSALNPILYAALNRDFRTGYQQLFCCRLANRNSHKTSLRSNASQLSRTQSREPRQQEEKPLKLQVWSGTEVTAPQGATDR
Histamine H1 receptor (Homo sapiens), sequence (P35367 whole entry): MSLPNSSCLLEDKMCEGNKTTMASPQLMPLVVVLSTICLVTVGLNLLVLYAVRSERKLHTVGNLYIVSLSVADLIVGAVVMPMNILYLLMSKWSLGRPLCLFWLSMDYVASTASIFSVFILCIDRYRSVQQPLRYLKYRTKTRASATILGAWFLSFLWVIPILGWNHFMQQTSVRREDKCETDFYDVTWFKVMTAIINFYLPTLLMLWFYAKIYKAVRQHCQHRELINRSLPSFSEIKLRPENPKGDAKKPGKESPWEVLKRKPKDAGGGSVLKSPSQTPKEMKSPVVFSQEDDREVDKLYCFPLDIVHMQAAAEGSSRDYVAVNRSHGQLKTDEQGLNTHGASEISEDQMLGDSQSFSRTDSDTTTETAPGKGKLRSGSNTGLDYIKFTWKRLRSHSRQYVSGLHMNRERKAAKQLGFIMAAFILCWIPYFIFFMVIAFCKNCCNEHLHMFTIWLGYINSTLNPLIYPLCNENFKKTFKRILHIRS

With `NCCCP(=O)(O)CC1CCCCC1`, the half-maximal inhibitory concentration (IC50) in assay [1] came to 4 µM. Besides, the EC150 in the assay filed under Rattus norvegicus [2] was 3 µM.

Consider `CCCCP(=O)(O)CC(C)(O)CN` (stereo not drawn), for which, in [1], the 50% inhibitory concentration (IC50) came to 45 µM. In the case of `CC(C)OC(OC(C)C)P(=O)(O)CCCN`, the concentration for half-maximal inhibition (IC50) in [1] is 18 µM. Also, in the assay listed under Rattus norvegicus [2], the EC150 is 47 µM. The corresponding values for `CCCCP(=O)(O)CC(O)(CN)c1ccc(Cl)cc1` (stereo not drawn) are 7 µM and 45 µM. On to `CCCC(O)P(=O)(O)CCCN` (stereo not drawn), for which, in assay [1], the IC50 is 18 µM. For the same compound, the EC150 in the assay filed under Rattus norvegicus [2] is 44 µM.

With `NCCCP(=O)(O)CN`, the half-maximal inhibitory concentration (IC50) in [1] worked out at 50 µM. Besides, the EC150 in the assay listed under Rattus norvegicus [2] was found to be 2 µM. For the compound `NCCCP(=O)(O)CCc1ccccc1`, in assay [1], the IC50 worked out at 10 µM. Moreover, the EC150 in the assay filed under Rattus norvegicus [2] came out at 60 µM.

For the compound `CP(=O)(O)CCCN`, the EC150 result in the assay listed under Rattus norvegicus [3] was “Agonist”.

Consider `NCCCP(=O)(O)C(O)c1ccccc1` (stereo not drawn), for which the IC50 in assay [1] was determined as 8 µM. For the same compound, the EC150 in the assay listed under Rattus norvegicus [2] worked out at 10 µM.

As to `CC(=O)CCP(=O)(O)CCCN`, the half-maximal inhibitory concentration (IC50) in [1] stood at 1 µM. Moreover, in the assay filed under Rattus norvegicus [2], the EC150 stood at 4 µM. As to `CP(=O)(O)CC(O)(CN)c1ccc(Cl)cc1` (stereo not drawn), the half-maximal inhibitory concentration (IC50) in assay [1] was found to be 6 µM. For the same compound, the EC150 in the assay listed under Rattus norvegicus [2] was 30 µM.

The compound `NC[C@H](O)CP(=O)(O)CC1CCCCC1` returned an IC50 in assay [1] of 5 µM. Further, the EC150 in the assay listed under Rattus norvegicus [2] was found to be 2 µM. As for `NCCC[PH](=O)O`, the half-maximal inhibitory concentration (IC50) in assay [1] is 0.005 µM. The EC150 entry in the assay filed under Rattus norvegicus [3] was “Agonist”. For `NCCCP(=O)(O)CC1CC1`, the IC50 in [1] was found to be 37 µM. Also, the EC150 in the assay filed under Rattus norvegicus [2] is 53 µM. In the same order, the values of `NC[C@H](O)CP(=O)(O)Cc1ccccc1` are 5 µM and 5 µM. As for `NCCCP(=O)(O)CCC1CCCCC1`, the IC50 in [1] is 2 µM. Besides, in the assay listed under Rattus norvegicus [2], the EC150 amounted to 13 µM. In the same order, the values of `NCCCP(=O)(O)CCC1CCCCO1` (stereo not drawn) are 2 µM and 30 µM. `CCCOC(OCCC)P(=O)(O)CCCN`: the concentration for half-maximal inhibition (IC50) in assay [1] came out at 28 µM. For the same compound, the EC150 in the assay listed under Rattus norvegicus [2] was 60 µM. The corresponding values for `CCOC(OCC)P(=O)(O)CC(CN)c1ccc(Cl)cc1` (stereo not drawn) are 21 µM and 11 µM.

In [1], `NC[C@@H](O)CP(=O)(O)Cc1ccccc1` yielded an IC50 of 32 µM. In addition, the EC150 in the assay listed under Rattus norvegicus [2] was found to be 11 µM. In the same order, the values of `NCCCP(=O)(O)Cc1ccccc1` are 10 µM and 5 µM.

In the case of `CCCC(F)(F)P(=O)(O)CCCN`, the IC50 in [1] stood at 22 µM. Also, in the assay listed under Rattus norvegicus [2], the EC150 came out at 115 µM. In the same order, the values of `NCCCP(=O)(O)Cc1ccccn1` are 6 µM and 30 µM. In the same order, the values of `NCC(O)CP(=O)(O)CC1CCCCC1` (stereo not drawn) are 5 µM and 8 µM. `CCCCP(=O)(O)C(O)CCN` (stereo not drawn): in [1], the IC50 came to 37 µM. For the compound `CCCP(=O)(O)CCCN`, the IC50 in assay [1] was 16 µM. The EC150 in the assay filed under Rattus norvegicus [2] stood at 30 µM. Take `NCC(=O)CP(=O)(O)CC1CC1`: the IC50 in assay [1] stood at 14 µM. The EC150 in the assay filed under Rattus norvegicus [2] came out at 3 µM.

The compound `CCCCOC(OCCCC)P(=O)(O)CCCN` yielded a half-inhibitory concentration (IC50) in [1] of 20 µM. Also, in the assay filed under Rattus norvegicus [2], the EC150 worked out at 300 µM. The compound `CCOC(OCC)P(=O)(O)CC(O)CN` (stereo not drawn) returned an IC50 in assay [1] of 16 µM. The EC150 in the assay listed under Rattus norvegicus [2] came out at 9 µM.

`NCCCP(=O)(O)c1ccccc1`: the IC50 in [1] was 126 µM. Regarding `CCCCP(=O)(O)CCCN` [SGS-742], the inhibition in [4] is 2%; in assay [5], 6%; in assay [6], 8%; in [7], 7%; in assay [8], 16%; in assay [9], 7%. In addition, in the assay filed under Rattus norvegicus [2], the EC150 was determined as 38 µM. `NCC(=O)CP(=O)(O)CC1CCCCC1` showed an IC50 in [1] of 50 µM. The EC150 in the assay filed under Rattus norvegicus [2] was determined as 5 µM. Regarding `NCCCP(=O)(O)CCCN`, in [1], the IC50 was found to be 29 µM. Compound `NCCCP(=O)(O)CC1CCCCO1` (stereo not drawn) yielded a half-inhibitory concentration (IC50) in assay [1] of 32 µM. For the same compound, the EC150 in the assay filed under Rattus norvegicus [2] came out at 12 µM. In the same order, the values of `NCCCP(=O)(O)CC(O)CNC(=O)c1ccccc1C(N)=O` (stereo not drawn) are 2 µM and 9 µM. As for `CCCCP(=O)(O)C(C)CCN` (stereo not drawn), in assay [1], the IC50 worked out at 341 µM. Besides, in the assay listed under Rattus norvegicus [2], the EC150 was 8 µM. As to `NCCCP(=O)(O)C1CCCCO1` (stereo not drawn), the IC50 in [1] stood at 39 µM. Moreover, in the assay filed under Rattus norvegicus [2], the EC150 amounted to 144 µM. With `CC(C)(C)P(=O)(O)CCCN`, in assay [1], the 50% inhibitory concentration (IC50) came to 73 µM.

On to `CCCCCCP(=O)(O)CCCN`, for which, in assay [1], the IC50 is 20 µM. Besides, the EC150 in the assay listed under Rattus norvegicus [2] came to 14 µM. In the same order, the values of `CP(=O)(O)CC(CN)c1ccc(Cl)cc1` (stereo not drawn) are 9 µM and 28 µM. `CCP(=O)(O)CCCN` yielded a 50% inhibitory concentration (IC50) in [1] of 2 µM. In addition, the EC150 in the assay listed under Rattus norvegicus [2] amounted to 118 µM. In the case of `CCOC(OCC)P(=O)(O)CCCN`, the half-inhibitory concentration (IC50) in [1] was determined as 27 µM. In addition, in the assay listed under Rattus norvegicus [2], the EC150 came to 30 µM. In [1], `CCCCP(=O)(O)CC(O)CN` (stereo not drawn) yielded an IC50 of 29 µM. In addition, the EC150 in the assay filed under Rattus norvegicus [2] came out at 8 µM.

Compound `CC(C)CP(=O)(O)CCCN` displayed a half-maximal inhibitory concentration (IC50) in assay [1] of 14 µM. Further, in the assay filed under Rattus norvegicus [2], the EC150 is 98 µM. In assay [1], `NCCCP(=O)(O)Cc1ccc(F)cc1` displayed an IC50 of 52 µM. Further, in the assay listed under Rattus norvegicus [2], the EC150 was determined as 10 µM. In the same order, the values of `CCOC(OCC)P(=O)(O)C[C@@H](O)CN` are 12 µM and 11 µM. `NCCCP(=O)(O)C1CCCO1` (stereo not drawn) showed an IC50 in [1] of 34 µM. The EC150 in the assay filed under Rattus norvegicus [2] was determined as 89 µM. The corresponding values for `NC[C@@H](O)CP(=O)(O)CC1CCCCC1` are 6 µM and 4 µM. Regarding `CCCCP(=O)(O)CC(=O)CN`, the EC150 in the assay filed under Rattus norvegicus [2] came out at 6 µM. With `NCC(O)CP(=O)(O)Cc1ccccc1` (stereo not drawn), the concentration for half-maximal inhibition (IC50) in [1] was 8 µM. Further, the EC150 in the assay listed under Rattus norvegicus [2] was determined as 4 µM.
